# According to PubChem BioAssay AID602134 (Broad Institute, 2011):
# Activity calls are given as the source filed them.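 Rule for the calls: active = falling transferrin uptake with a fitted half-maximal potency at or below twice the top valid tested dose; inconclusive = flat fit with a 30 to 70% drop, or poor fit; inactive = the rest.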
# Assay: transferrin receptor uptake blockade – imaging, Alexa594-transferrin, dry powder, selectivity assay for SR-BI HDL uptake inhibitor project, dose response (AID 602134)
# How it was run: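 Material – mSR-BI cells · Buffer or medium – serum-free DMEM, 1% BSA · Reagent – Alexa-594 transferrin, 30 µg/mL · Schedule – transferrin uptake 30 min at 37 °C, stopped on ice · Detection – fluorescence imaging, Alexa-594 and DAPI · Read-out basis – normalized percent of cells with above-threshold perinuclear transferrin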
compound,measurement,value
CC1CCC/C=C/C2CC(O)CC2C(O)/C=C\C(=O)O1 (stereo unspecified),outcome,inactive
